The record followed here is ChEMBL document CHEMBL4145686, “Discovery of a Potent and Selective Steroidal Glucocorticoid Receptor Antagonist (ORIC-101)” (J Med Chem, 2018).

Molecules are shown by their SMILES.

As usually defined, the Cmax is the highest concentration seen after dosing. Usually IC50 stands for the point on the concentration scale where inhibition reaches its midpoint. The Emax is the maximal effect, on the per cent scale that the assay sets. The bioavailability is the share of a dose that reaches the circulation, judged against a reference dose that is usually intravenous. A high value points to good availability. The fraction unbound is free concentration divided by total concentration. A high value points to much free substance.

The nature of data set [1]: Cmax in mouse at 5 mg/kg, po. The format is ADME, organism-based. The arrangement: dose 5 mg/kg, route oral. To be noted: in vivo.
The next data set concerns the target T1, Glucocorticoid receptor (Rattus norvegicus, UniProt P06536).
T1 sequence (P06536 whole entry): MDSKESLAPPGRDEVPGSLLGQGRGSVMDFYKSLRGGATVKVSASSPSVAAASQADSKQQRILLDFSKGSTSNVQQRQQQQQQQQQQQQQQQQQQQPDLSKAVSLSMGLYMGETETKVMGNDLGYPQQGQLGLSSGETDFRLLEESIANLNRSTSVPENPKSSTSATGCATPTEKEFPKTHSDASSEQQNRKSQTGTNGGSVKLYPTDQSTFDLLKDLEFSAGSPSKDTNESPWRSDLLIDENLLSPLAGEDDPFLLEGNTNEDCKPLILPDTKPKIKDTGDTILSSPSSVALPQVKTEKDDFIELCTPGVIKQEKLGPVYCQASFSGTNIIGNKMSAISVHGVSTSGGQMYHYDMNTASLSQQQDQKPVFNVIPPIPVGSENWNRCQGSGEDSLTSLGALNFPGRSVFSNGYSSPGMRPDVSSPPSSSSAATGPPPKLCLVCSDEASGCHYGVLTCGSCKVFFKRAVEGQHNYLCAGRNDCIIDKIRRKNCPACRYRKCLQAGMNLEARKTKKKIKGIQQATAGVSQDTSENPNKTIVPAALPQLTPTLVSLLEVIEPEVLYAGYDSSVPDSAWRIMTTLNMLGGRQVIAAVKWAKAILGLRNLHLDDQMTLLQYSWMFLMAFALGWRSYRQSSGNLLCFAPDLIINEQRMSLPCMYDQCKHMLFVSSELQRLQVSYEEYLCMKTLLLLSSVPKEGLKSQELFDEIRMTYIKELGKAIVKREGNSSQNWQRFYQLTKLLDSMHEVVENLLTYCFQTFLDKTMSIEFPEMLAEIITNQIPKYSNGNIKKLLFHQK
Put plainly: Antagonist activity at GR in rat PBMC assessed as reduction in dexamethasone-induced GILZ gene expression incubated for 24 hrs by RT-qPCR method. The format is cell-based. On the technique in general: Quantitative PCR measures a nucleic acid by following its amplification.

Data set [2] has as its target T2, glucocorticoid receptor (GR) (Homo sapiens, UniProt P04150).
T2 sequence (P04150 whole entry): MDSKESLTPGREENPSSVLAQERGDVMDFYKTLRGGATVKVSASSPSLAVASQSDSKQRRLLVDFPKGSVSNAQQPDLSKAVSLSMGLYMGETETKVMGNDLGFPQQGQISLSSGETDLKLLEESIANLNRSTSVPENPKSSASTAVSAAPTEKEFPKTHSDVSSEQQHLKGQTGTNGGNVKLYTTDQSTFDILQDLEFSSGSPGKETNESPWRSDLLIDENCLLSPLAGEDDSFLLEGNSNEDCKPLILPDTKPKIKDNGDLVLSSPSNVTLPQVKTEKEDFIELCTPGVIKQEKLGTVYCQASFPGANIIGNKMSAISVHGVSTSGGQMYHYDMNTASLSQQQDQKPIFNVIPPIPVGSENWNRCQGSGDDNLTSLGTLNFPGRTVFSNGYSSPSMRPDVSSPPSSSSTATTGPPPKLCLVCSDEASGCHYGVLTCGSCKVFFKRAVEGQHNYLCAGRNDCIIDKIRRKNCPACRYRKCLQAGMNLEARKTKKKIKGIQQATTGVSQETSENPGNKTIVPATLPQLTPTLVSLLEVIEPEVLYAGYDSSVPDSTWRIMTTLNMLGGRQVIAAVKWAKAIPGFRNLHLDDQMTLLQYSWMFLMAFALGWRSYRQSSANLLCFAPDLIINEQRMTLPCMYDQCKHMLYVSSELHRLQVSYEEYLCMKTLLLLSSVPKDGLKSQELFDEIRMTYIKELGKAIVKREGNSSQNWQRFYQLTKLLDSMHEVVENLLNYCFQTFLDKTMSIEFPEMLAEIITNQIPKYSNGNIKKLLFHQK
Put plainly: Agonist activity at human GR expressed in CHO-K1 cells incubated for 20 hrs by luciferase reporter gene assay relative to dexamethasone. It counts as cell-based. As to conditions: CHO-K1 cells expressing human GR.

In the next data set the target is T3, Cytochrome P450 2C8 (Homo sapiens, UniProt P10632).
T3 sequence (P10632 whole entry): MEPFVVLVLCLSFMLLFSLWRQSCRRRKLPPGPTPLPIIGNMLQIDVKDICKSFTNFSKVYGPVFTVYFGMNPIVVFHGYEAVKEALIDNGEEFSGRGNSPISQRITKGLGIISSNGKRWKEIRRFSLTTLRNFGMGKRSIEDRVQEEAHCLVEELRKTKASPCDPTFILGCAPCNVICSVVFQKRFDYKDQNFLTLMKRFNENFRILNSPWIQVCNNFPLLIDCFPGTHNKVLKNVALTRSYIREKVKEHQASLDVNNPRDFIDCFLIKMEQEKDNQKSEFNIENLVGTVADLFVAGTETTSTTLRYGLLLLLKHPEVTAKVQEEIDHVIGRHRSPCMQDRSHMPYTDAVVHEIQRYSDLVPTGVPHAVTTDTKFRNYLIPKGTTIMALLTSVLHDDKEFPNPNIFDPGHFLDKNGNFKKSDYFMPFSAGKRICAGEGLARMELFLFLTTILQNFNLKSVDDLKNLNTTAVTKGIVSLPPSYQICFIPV
Put plainly: Inhibition of CYP2C8 (unknown origin) using […] as substrate. It counts as ADME.

The nature of data set [3]: Oral bioavailability in rat at 5 mg/kg. It counts as ADME, organism-based. As to conditions: in vivo.
Data set [4] in a line: Unbound fraction in human plasma. It counts as ADME, cell-free.
Data set [5] can be described thus: Unbound plasma concentration in nude mouse xenografted with human OVCAR5 cells at 25 to 75 mg/kg, po dosed as gavage and measured after 6 hrs. It counts as ADME, organism-based. As to conditions: in vivo. In outline: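 OVCAR5 xenograft mice received dexamethasone 0.5 mg/kg by intraperitoneal injection with or without a single oral gavage dose of the antagonist at 25, 50 or 75 mg/kg. Tumors and plasma collected 6 h later. Tumor FKBP5 mRNA measured by RT-qPCR. Unbound plasma concentration of the antagonist determined, n = 4 mice per group. FKBP5 effects tested by one-way ANOVA with Dunnett's test versus the vehicle group.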

Regarding `CC(C)N(C)c1ccc([C@H]2C[C@@]3(C)[C@@H](CC[C@@]3(O)C#CC(C)(C)C)[C@@H]3CCC4=CC(=O)CC[C@@H]4[C@H]32)cc1`, in data set [1], the peak level (Cmax) was 274 ng/mL. The concentration for half-maximal inhibition (IC50) at Glucocorticoid receptor was 0.0594 µM; against Cytochrome P450 2C8, above 10 µM. This molecule returned an Emax at 20 h in data set [2] of 2.3%. Further, the bioavailability in data set [3] turned out to be 24%. This molecule also yielded a free fraction (fraction unbound) in data set [4] of 0.14. The molecule further returned a Cp(f) in data set [5] of 20 to 120 nM.
